# Screens: PubChem BioAssay, several laboratories
# Sampled rows, rich in hits. Any-hit rate of the full collection: about 12%.
# b-catenin transl = modulators of beta-catenin nuclear translocation, primary screen, imaging, HeLa cells, immunofluorescence, high-content. nuclear translocation activity, % at 5 µM. 190,000 compounds, 0.3% hits;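 active = nuclear translocation activity above 50% at 5 µM, with a well cell count of 50 or more; inconclusive = wells under 50 cells across six images, flagged as toxic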;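 also: per-cell ratio of nuclear to cytoplasmic median beta-catenin stain intensity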
#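 Assay system: human HeLa cells, native beta-catenin; doses: 5 µM primary, 0.02–20 µM confirmation; incubation: compound treatment 24 h, 37°C, 5% CO2; technique: fluorescence imaging of beta-catenin antibody stain plus DAPI; measure: % activation, nuclear-to-cytoplasmic median beta-catenin signal ratio per cell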
# Dynein cargo inh = inhibitors of GR-EGFP nuclear translocation, primary screen, dynein cargo transport inhibitor project, imaging, high-content, 3617.4 mouse cells; 220,000 compounds, 0.47% hits; test concentration mostly 20 µM; stimulated with dexamethasone, 1 µM; stronger effect = lower value; AID 1381, 2008; z-score, hits read low;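 active = plate z-score of nuclear minus cytoplasmic receptor signal below a set negative limit, without overly bright fluorescence or cell loss, cut at about -3.5 in these data, passing the limit was not always enough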;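 also: z-score of nuclear minus cytoplasmic ring GR-EGFP intensity difference per well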
#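 Medium: Induction medium lacking tetracycline, stripped serum | Probe or stimulus: 1.0 µM final dexamethasone stimulus | Schedule: 48 h induction, then 1 h compound, then 30 min agonist, 37 °C | Signal: Automated 10x imaging of fixed Hoechst-stained cells | Evaluation: Per-cell GR-EGFP intensity, nucleus versus surrounding cytoplasmic ring, well-averaged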
# Autophagy mod = autophagy modulators in MEF cells, primary screen, imaging, high-content, MEF GFP-LC3; 190,000 compounds, 0.98% hits; AID 463193, 2010; calls only at 10 µM (by protocol); MEF GFP-LC3 puncta imaging; test concentration mostly 10 µM;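 active = percentage of spot-positive cells more than 3 SD above its plate mean, without a fluorescence outlier flag or 80% toxicity; inconclusive = no clear call, values can overlap the other calls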
# MT stabilizer = microtubule stabilizers in HeLa cells, primary screen, imaging, high-content imaging. HeLa tubulin immunostaining HCS, 24 h; share of cells brighter than vehicle mean+2SD. % tubulin-high responders, % at 10 µM. 200,000 compounds, 0.83% hits;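 active = plate Z-score above 3 for both tubulin-high and condensed-nucleus cell shares, with cell loss under 80%, at 10 µM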;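 also: anti alpha tubulin signal scored within the nucleus-defined area of each cell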
# CHOP inhibitor = inhibitors of CHOP promoter induction, primary screen, cell-based, unfolded protein response, luciferase reporter; CHO-K1 CHOP-promoter luciferase, tunicamycin-induced, 15-18 h; 220,000 compounds, 3.8% hits; inhibition, % at 10 µM;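 active = compounds that reduced the stress-induced luciferase reporter signal by more than about 70% of percent inhibition, limit read from the data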
# L major viab = Leishmania major promastigote growth inhibition, primary screen; Leishmania major promastigotes, resazurin fluorescence viability; inhibition, % at 10 µM; 200,000 compounds, 9% hits; in the data active = inhibition above about 50%;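 also: promastigotes grown with compound for 44 hours at 28 °C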
# Dynein inh conf = dynein cargo transport inhibitors, GR-EGFP translocation, confirmation, imaging, high-content imaging, GR-EGFP cells; shares compounds with Dynein cargo inh; 3617.4 GR-EGFP nuclear translocation imaging, dexamethasone-induced; calls only at 20 µM; 1,000 compounds, 69% hits; AID 463116, 2010;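 active = inhibition of receptor movement into the nucleus at or above a set limit in both runs, with normal cell brightness and cell count; inconclusive = limit reached in only one run, brightness and count normal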;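 also: dexamethasone at 1 µM final in well for 30 min; nuclear minus cytoplasmic GR-EGFP mean intensity difference in channel 2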
# A number is an active result; 0 = inactive; ? = inconclusive; - = no result shown; + = active, no number.
SMILES,b-catenin transl,Dynein cargo inh,Autophagy mod,MT stabilizer,CHOP inhibitor,L major viab,Dynein inh conf
N#CC12COC3(CCCCC3C1(C#N)C#N)OC2=N (stereo unspecified),0,-5,-,-,0,-,+
CCCc1cc(NC(=O)CCl)n(-c2ccccc2)n1,0,-4,0,0,0,51,+
CC1=CC(C)(C)Nc2ccc(OC(=O)c3cccnc3)cc21,0,-3.6,0,0,0,101,0
CCOC(=O)C(=Cc1ccc(OCc2ccc([N+](=O)[O-])cc2)c(OC)c1)C(=O)OCC,0,-4.1,0,0,0,0,+
CC(C)(C)C(=O)Cn1ncc(Cl)c(Cl)c1=O,0,-6.1,+,0,0,0,+
CC[n+]1c(/C=C/C=C/N(C(C)=O)c2ccccc2)sc2ccccc21,-,-3.9,+,0,0,0,+
O=C(/C(=C/c1ccc(Cl)cc1)c1nc2ccccc2[nH]1)c1cccs1,0,-4.5,+,28,0,100,+
COc1cccc(CNC(=O)c2cc3oc4ccccc4c3n2C)c1OC,-,0,0,0,-,0,-
Cc1ccnc(N/N=C/c2ccco2)n1,-,0,0,0,0,0,-
CN=c1scc(-c2cccs2)n1/N=C/c1ccc(O)c(O)c1O,0,-3.6,0,0,0,0,?
CCc1ccccc1NC(=O)CN(C)C(=O)CSc1nnc(Nc2cccc(C)c2)s1,0,0,0,0,0,0,-
Cc1cc2c(cc1C)NC(c1cccnc1)C1=C(CC(C)(C)CC1=O)N2 (stereo unspecified),0,0,0,0,0,0,-
CCOC(=O)N1CCC(NC(=O)c2cc(C(=O)Nc3ccc(S(=O)(=O)N4CCCCC4)cc3)ccc2CO)CC1,0,0,0,0,0,0,-
O=C(CN(c1cccc(C(F)(F)F)c1)S(=O)(=O)c1ccc(Cl)c([N+](=O)[O-])c1)NCc1ccccc1,0,-5.5,0,0,0,63,+
O=C(N/N=C1\CCc2ccccc21)c1ccccc1O,0,0,0,0,0,0,-
CCOC(=O)C1CCCN(S(=O)(=O)c2ccccc2)C1 (stereo unspecified),0,0,0,0,0,0,-
CCCCn1nc(C(=O)Oc2ccc3c(C)cc(=O)oc3c2)c2ccccc2c1=O,0,0,0,0,0,0,-
CCOC(=O)c1cc(-c2ccc(/C=C3/C(=O)NC(=O)C(C#N)=C3C)o2)ccc1Cl,-,-3.6,0,0,0,0,+
C=C(C)C(=O)Nc1ccc2c(c1)OCCOCCOCCO2,0,0,-,-,0,-,-
COc1ccc(C2/C=C\CN(C(=O)C3CCCC3)CC(=O)N2Cc2ccc(F)cc2)cc1 (stereo unspecified),0,0,-,-,0,-,-
COc1cc(/C=C(/C(=O)c2cccs2)c2nc3ccccc3[nH]2)ccc1O,0,-4,0,0,0,100,+
O=C(Nc1ccc(N2CCN(C(=O)c3cccs3)CC2)c(Cl)c1)c1ccco1,-,0,0,0,0,0,-
Cc1ccc(C(=O)CNc2cccc([N+](=O)[O-])c2)cc1,0,0,0,0,0,0,-
CCN1CCN(CC(O)COCc2cc(OC)c(OC)c(OC)c2)CC1 (stereo unspecified),0,0,0,0,0,0,-
CC1(c2nnc(Cc3ccccc3)o2)CC(c2ccc([N+](=O)[O-])cc2)=NO1 (stereo unspecified),0,0,-,-,0,-,-
SMILES,b-catenin transl,Dynein cargo inh,Autophagy mod,MT stabilizer,CHOP inhibitor,L major viab,Dynein inh conf
CC(=O)OCCCNc1cc(Sc2ccc(C)cc2)c2nonc2c1[N+](=O)[O-],0,-4.6,0,0,109,0,0
CCOC(=O)c1c(-c2ccc(C)o2)csc1NC(=O)CN1CCCCC1,0,-4.6,0,0,0,0,0
N#C/C(=C/c1ccc(N2CCCCCC2)o1)c1ccc(F)cc1,-,0,+,0,-,0,0
COc1cccc(CNC(=O)CCC2CCCN(C(=O)C3=CC(=O)CC(C)(C)O3)C2)c1 (stereo unspecified),0,0,0,0,0,0,-
CCCC1=C(C(=O)OCC)C(c2c(C)nn(-c3ccccc3)c2Cl)C(C#N)=C(N)O1 (stereo unspecified),0,0,0,0,0,0,-
O=C(Nc1ccccc1)C1=C(O)CC(c2ccoc2)CC1=Nc1ccccc1 (stereo unspecified),0,-4.2,0,0,0,0,0
CCCC(=O)OCCNc1cc(SCCC(=O)OC)c2nonc2c1[N+](=O)[O-],0,-4.5,0,0,0,0,+
Fc1ccc(CNc2nc(-c3ccco3)cc(C(F)(F)F)n2)cc1,0,-4.4,0,0,0,0,0
COc1ccc(CNc2ccc3cn[nH]c3c2)c(OC)c1OC,-,0,0,0,0,0,-
CC(C)(C)c1ccc(C(=O)NCC(=O)OCC(=O)Nc2ccc3c(c2)OCCO3)cc1,0,0,0,0,0,0,-
Cc1ccc(Sc2ccc(NC(=O)CCl)cc2)cc1C,0,-4.5,0,0,0,100,+
Cc1[nH]c2ccccc2c1/C=N/Nc1ccc([N+](=O)[O-])cc1,0,0,+,0,0,0,0
CCC1NC(=S)NC(C)=C1C(=O)c1ccccc1 (stereo unspecified),0,0,0,0,0,0,-
CCCNC(=O)c1cccc(COCC(F)(F)C(F)F)c1,0,0,0,0,0,0,-
CC(C)c1ccc(NC(=S)NC2CCCCCC2)cc1,0,0,0,0,0,0,-
Cc1sc2ncnc(SCC(=O)N3CCCC3)c2c1C,0,0,0,0,0,0,-
CCOC(=O)CC1C(=O)NCCN1c1nc2ccc(C)cn2c(=O)c1/C=C1\SC(=S)N(CC(C)C)C1=O (stereo unspecified),0,0,-,-,0,-,0
O=C1C(Cl)=C(NS(=O)(=O)c2ccc([N+](=O)[O-])cc2)C(=O)c2ccccc21,0,-3.9,-,-,0,-,+
CC(C)(C)C(=O)Nc1ccc(N2CCCC2)cc1,0,0,0,0,0,0,-
Cc1ccc(C2=NN(C(=O)CCl)C(c3cccs3)C2)o1 (stereo unspecified),0,-4.1,0,0,84,90,+
O=C(NCCN1CCN(C(=O)Nc2ccccc2)CC1)Nc1ccccc1,-,0,0,0,0,0,-
Cc1ccc2nc(Cl)c3cc(C(=O)N(CCN(C)C)Cc4ccco4)sc3c2c1,?,-3.5,0,0,0,65,0
CC1=C(C(=O)OCC2CCCO2)C(c2ccc(C)o2)C2=C(CC(c3ccc(F)cc3)CC2=O)N1 (stereo unspecified),-,0,0,0,0,0,-
N#C/C(=C\c1ccccc1)C(=O)N(c1ccccn1)C1CCCCC1,0,-3.9,0,0,0,0,0
